Assay results of several laboratories.
Compare with care: the assays were run in different laboratories. Values after ≈ are worked out from the molar mass of the structure shown.

CN[C@H](CC(C)C)C(=O)N[C@H]1C(=O)N[C@@H](CC(N)=O)C(=O)N[C@H]2C(=O)N[C@H]3C(=O)N[C@H](C(=O)N[C@H](C(=O)O)c4cc(O)cc(O)c4-c4cc3ccc4O)[C@H](O)c3ccc(c(Cl)c3)Oc3cc2cc(c3O[C@@H]2O[C@H](CO)[C@@H](O)[C@H](O)[C@H]2O[C@H]2C[C@](C)(N)[C@H](O)[C@H](C)O2)Oc2ccc(cc2Cl)[C@H]1O — MIC (Enterococcus faecalis; microbial growth; ATCC29212): 2 µM (≈ 2.9 µg/mL)
COc1ccc(COC[C@@](O)(CNCc2ccccc2)[C@@H]2CC[C@@H](C)C[C@H]2OCc2ccc(OC)cc2)cc1 — inhibition (HeLa; cell growth or viability, MTT; 10 µM, 72 h): 93.8%
C=CC(=O)NC1CCN(c2ncc3ncnc(Nc4ccc(Oc5ccc6c(c5)ncn6C)c(C)c4)c3n2)CC1 — EC50 (SNU-216; cell growth or viability): 0.0102 µM
O=C(NC(=S)Nc1nccs1)c1ccco1 — IC50 (Leishmania major; parasite growth, resazurin; promastigote): 12.9 µM
CN[C@@H]1[C@@H](O[C@H]2O[C@H](CO)[C@@H](N)[C@H](O)[C@H]2O)OC2C[C@@H](N)[C@@H](O[C@H]3[C@H](O)[C@@H](O)[C@H](N)C[C@@H]3N)OC2[C@@H]1O (stereo partly shown) — MIC (Vibrio alginolyticus; microbial growth; 24 h): > 40 µM
Cc1nc(NC(=S)NCc2ccco2)nc(-c2ccccc2)c1C(=O)N1CCC(C(=O)O)CC1 — IC50 (Leishmania major; parasite growth, resazurin; promastigote): 0.18 µM
C=C(COCc1ccc(F)cc1)[C@@H]1CC[C@@H](C)C[C@H]1OCc1ccc(F)cc1 — inhibition (HeLa; cell growth or viability, MTT; 30 µM, 72 h): 61.5%
O=C(NC(=S)Nc1ccccc1O)c1ccco1 — IC50 (Leishmania major; parasite growth, resazurin; promastigote): 6.08 µM
C[C@@H]1CC[C@@H]([C@](C)(O)CNCc2ccc(F)cc2)[C@H](OCc2ccccc2)C1 — inhibition (HeLa; cell growth or viability, MTT; 30 µM, 72 h): 60.1%
O=C(N[C@H](CO)[C@H](O)c1ccc([N+](=O)[O-])cc1)C(Cl)Cl — MIC (Vibrio alginolyticus; microbial growth; 24 h): 1.25 to 2.5 µM (≈ 0.404 to 0.808 µg/mL)
Cc1cc(NC(=O)C=Cc2ccccc2)cc(-c2ccnc(N3CCC(CO)CC3)c2)c1 — inhibition (HeLa; cell growth or viability, MTT; 5 µM): 81.8%
C[C@@H]1CC[C@@H]([C@@](O)(CNCc2ccccc2)COCc2ccccc2)[C@H](OCc2ccccc2)C1 — inhibition (HeLa; cell growth or viability, MTT; 30 µM, 72 h): 98.2%
O=C(NC(=S)Nc1cccc(O)c1)c1cccs1 — IC50 (Leishmania major; parasite growth, resazurin; promastigote): 0.29 µM
